Measured values reported in article PMC11393732 (RSC Medicinal Chemistry, 2024).
pIC50: −log10 of the molar value.

Experiments:
KDM3B = KDM3B (Homo sapiens, UniProt Q7LBC6); assay: Western blot KDM3B degradation in SW480 cells; assay type: cell-based; settings: SW480 cells, 16 hours
Method in brief: (§1)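 SW480 cells exposed to test compound for 16 h, then total lysates protein-normalised and run on SDS-PAGE. Semi-dry transfer to PVDF, 1 h block in 5% milk. Primary antibody overnight at 4 °C in 1% milk, secondary 1 h at RT, TBST washes, α-tubulin as loading control. Rescue arms co-treated with MLN4924 (1 μM) or pomalidomide (100 μM). Test compound at 0.1 μM for the KDM3A blot and 1 μM for the KDM3B blot.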

KDM3A = target: T1, KDM3A (Homo sapiens, UniProt Q9Y4C1); assay: Western blot KDM3A degradation in SW480 cells; assay type: cell-based; settings: SW480 cells, 16 hours
T1 sequence (Q9Y4C1 1-1321): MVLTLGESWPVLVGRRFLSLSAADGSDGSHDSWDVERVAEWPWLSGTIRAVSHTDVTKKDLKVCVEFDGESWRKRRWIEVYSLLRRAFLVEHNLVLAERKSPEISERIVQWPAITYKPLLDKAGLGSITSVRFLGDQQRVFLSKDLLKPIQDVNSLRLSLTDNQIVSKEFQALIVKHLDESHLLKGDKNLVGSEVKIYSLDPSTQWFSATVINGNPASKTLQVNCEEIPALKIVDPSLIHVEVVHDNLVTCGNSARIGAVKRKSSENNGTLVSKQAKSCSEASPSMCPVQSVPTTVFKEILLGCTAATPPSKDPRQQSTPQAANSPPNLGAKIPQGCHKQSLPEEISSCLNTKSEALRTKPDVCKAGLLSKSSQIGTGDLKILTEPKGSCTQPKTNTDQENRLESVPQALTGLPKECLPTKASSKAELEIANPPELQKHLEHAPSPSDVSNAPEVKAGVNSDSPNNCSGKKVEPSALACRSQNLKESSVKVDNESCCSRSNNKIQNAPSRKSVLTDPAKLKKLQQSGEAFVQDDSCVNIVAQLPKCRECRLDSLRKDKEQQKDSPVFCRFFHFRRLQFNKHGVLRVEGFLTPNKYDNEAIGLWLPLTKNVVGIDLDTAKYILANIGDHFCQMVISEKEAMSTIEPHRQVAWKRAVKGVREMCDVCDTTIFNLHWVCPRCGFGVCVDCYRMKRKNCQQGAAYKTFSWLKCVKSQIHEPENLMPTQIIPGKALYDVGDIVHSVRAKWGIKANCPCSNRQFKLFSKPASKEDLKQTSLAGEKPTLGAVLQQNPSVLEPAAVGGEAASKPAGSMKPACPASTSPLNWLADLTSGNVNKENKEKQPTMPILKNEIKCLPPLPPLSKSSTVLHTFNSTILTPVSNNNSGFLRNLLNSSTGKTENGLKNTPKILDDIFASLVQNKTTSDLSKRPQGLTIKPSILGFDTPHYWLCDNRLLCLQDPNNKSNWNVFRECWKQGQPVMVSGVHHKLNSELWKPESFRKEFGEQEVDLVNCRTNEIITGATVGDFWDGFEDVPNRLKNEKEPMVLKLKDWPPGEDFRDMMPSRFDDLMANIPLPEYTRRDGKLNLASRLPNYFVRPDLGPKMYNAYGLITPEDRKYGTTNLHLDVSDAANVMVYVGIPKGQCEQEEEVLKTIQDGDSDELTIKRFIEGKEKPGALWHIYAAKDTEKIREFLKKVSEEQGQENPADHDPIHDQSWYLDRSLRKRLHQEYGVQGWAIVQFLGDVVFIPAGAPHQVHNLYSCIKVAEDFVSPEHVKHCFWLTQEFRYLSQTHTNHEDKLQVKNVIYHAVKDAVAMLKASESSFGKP
Method in brief: as §1

ALDH^high-HCP-1 CSCs = assay: Tumor sphere formation assay HCP-1; assay type: cell-based, human; settings: 2 weeks
Method in brief: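 Trypsinised cells passed through a 40 μm strainer and stained with ALDEFLUOR. ALDHHigh cells sorted by FACS, with DEAB-treated cells as gating control. Plated at 1000 cells/well on ultra-low attachment in serum-free MEBM containing 2% B27, 20 ng mL−1 EGF, 10 ng mL−1 FGF, 1 ng mL−1 hydrocortisone, 5 μg mL−1 insulin and 100 μM β-mercaptoethanol. Dosed 1 h after plating; medium renewed at 1 week. Spheres >40 μm counted at 2 weeks for ED50.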

HCP-1 cells = assay: Clonogenic assay HCP-1; assay type: cell-based, human; settings: HCP-1, 2 weeks
Method in brief: (§2)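 Cells kept in DMEM with 10% FBS and 1% pen–strep, seeded at 500 cells/well and dosed with test compound once attached. Medium refreshed every 3 days for 2 weeks. Colonies stained with 0.5% crystal violet and photographed. ED50 obtained by image analysis.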

[1] = system: Wnt target genes in HCP-1 cells; assay: RT-qPCR of Wnt target gene expression in HCP-1; assay type: cell-based, human
Method in brief: (§3)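 Cells in 6-well plates exposed to test compound for 16 h. Total RNA extracted; 1 μg reverse-transcribed with M-MuLV and random hexamers. SYBR Green qPCR for the named genes, quantified by 2ΔΔct against tubulin. Mean ± SD; unpaired two-tailed Student's t-test.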

CRL-1790 cells = assay: CCK-8 based toxicity assay; assay type: cell-based, human
Method in brief: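 Non-malignant human colon epithelial CRL-1790 cells grown in EMEM with 10% FBS and 1% pen–strep at 37 °C and 5% CO2. Seeded at 3 × 10^3 cells/well in 96-well plates, then exposed to test compound. Viability read by CCK-8 at 48 h as OD 450 nm. TD50 derived from the dose–response.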

SW480 cells = assay: Clonogenic assay SW480; assay type: cell-based, human; settings: SW480, 2 weeks
Method in brief: as §2

[2] = system: Wnt target genes in SW480 cells; assay: RT-qPCR of Wnt target gene expression in SW480; assay type: cell-based, human
Method in brief: as §3

[3] = system: KDM4 family proteins (KDM4A, KDM4B and KDM4C); assay: Western blot KDM4 family proteins in SW480 cells; assay type: cell-based, human
Method in brief: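 Lysates from compound-treated SW480 cells normalised for total protein and resolved by SDS-PAGE. Semi-dry transfer to PVDF, 1 h block in 5% milk. Overnight incubation at 4 °C with anti-KDM4A, -KDM4B or -KDM4C antibody in 1% milk, secondary 1 h at RT, TBST washes, α-tubulin as loading control.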

[4] = Hepatic metabolism S9 fraction incubation, rat; settings: 0.1 μM, plus glutathione, UDPGA, PAPS, 37 °C
[5] = Hepatic metabolism S9 fraction incubation, human; settings: 0.1 μM, plus glutathione, UDPGA, PAPS, 37 °C
CSC growth = settings: most cell-based assays ref 16,17; cited from earlier work
[6] = system: 293T cells expressing a TCF-responsive luciferase reporter (293T-TCF-Luc); assay: Wnt luciferase reporter assay; assay type: cell-based; settings: Homo sapiens, HEK-293T, 16 h, read-out: IC50 (293T-TCF-Luc)
Method in brief: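 293T cells stably transduced with a lentiviral TCF/LEF–luciferase reporter and selected in puromycin ([…], 4 days). Seeded at 100 000 cells/well and dosed with test compound on attachment. Wnt signalling stimulated with 20 mM LiCl 4 h later. Lysates taken at 16 h; Bright-Glo luminescence normalised to total protein.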

Sequence of KDM3B (Q7LBC6 whole entry): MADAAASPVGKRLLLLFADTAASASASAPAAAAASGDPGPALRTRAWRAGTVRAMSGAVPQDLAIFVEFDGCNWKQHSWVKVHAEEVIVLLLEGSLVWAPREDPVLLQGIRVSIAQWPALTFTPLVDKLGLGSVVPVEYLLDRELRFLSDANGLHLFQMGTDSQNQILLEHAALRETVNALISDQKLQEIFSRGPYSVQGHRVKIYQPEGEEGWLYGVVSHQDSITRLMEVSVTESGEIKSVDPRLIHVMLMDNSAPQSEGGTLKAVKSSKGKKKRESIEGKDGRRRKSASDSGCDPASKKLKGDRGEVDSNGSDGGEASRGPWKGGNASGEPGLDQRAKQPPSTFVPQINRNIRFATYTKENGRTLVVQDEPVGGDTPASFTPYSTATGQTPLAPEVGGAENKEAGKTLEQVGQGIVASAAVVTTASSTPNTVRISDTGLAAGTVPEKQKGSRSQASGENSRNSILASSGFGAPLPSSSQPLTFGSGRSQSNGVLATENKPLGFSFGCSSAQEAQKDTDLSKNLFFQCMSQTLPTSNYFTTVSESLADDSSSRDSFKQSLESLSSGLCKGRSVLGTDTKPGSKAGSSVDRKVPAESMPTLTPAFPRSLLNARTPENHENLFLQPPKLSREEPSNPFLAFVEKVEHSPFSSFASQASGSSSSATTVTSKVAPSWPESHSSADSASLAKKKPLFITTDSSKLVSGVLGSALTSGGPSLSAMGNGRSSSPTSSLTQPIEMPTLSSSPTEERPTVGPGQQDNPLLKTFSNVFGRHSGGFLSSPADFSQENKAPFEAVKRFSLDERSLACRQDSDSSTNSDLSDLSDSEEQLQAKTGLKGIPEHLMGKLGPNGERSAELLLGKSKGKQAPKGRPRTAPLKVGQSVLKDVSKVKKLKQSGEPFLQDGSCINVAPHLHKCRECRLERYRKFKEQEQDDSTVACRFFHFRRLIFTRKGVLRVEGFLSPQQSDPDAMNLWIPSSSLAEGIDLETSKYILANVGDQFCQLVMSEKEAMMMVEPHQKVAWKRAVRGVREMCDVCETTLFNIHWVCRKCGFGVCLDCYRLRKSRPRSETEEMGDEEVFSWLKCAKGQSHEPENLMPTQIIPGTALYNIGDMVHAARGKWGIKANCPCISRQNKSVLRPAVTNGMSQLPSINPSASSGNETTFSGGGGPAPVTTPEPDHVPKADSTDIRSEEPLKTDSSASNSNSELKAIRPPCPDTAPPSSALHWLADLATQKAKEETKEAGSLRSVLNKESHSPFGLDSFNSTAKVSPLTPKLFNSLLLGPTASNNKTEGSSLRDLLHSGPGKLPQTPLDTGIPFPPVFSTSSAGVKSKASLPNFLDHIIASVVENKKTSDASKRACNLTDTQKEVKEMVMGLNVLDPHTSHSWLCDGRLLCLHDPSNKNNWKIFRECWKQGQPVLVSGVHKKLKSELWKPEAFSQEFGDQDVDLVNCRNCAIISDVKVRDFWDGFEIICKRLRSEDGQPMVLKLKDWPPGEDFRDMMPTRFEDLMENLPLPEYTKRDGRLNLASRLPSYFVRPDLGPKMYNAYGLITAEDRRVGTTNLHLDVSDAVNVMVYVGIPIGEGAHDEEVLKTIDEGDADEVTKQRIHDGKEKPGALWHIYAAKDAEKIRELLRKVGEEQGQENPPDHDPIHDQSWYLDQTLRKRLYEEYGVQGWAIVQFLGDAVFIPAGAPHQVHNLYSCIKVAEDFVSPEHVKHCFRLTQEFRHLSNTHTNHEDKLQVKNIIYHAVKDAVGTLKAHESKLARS

With O=C1CCC(N2C(=O)c3cccc(NCCOCCOCCOCCNC(=O)c4ccc(O)c5ncccc45)c3C2=O)C(=O)N1 (stereo not drawn) [Compound 3, N-(2-(2-(2-(2-((2-(2,6-Dioxopiperidin-3-yl)-1,3-dioxoisoindolin-4-yl)amino)ethoxy)ethoxy)ethoxy)ethyl)-8-hydroxyquinoline-5-carboxamide] the “KDM3B degradation (western blot)” value (KDM3B) was “little effect in degrading KDM3A and KDM3B” and the “KDM3A degradation (western blot)” value (KDM3A) was “little effect in degrading KDM3A and KDM3B”.

For O=C1CCC(N2C(=O)c3cccc(NCCOCCOCCOCCOCCOCCNC(=O)c4ccc(O)c5ncccc45)c3C2=O)C(=O)N1 (stereo not drawn) [Compound 5, N-(17-((2-(2,6-Dioxopiperidin-3-yl)-1,3-dioxoisoindolin-4-yl)amino)-3,6,9,12,15-pentaoxaheptadecyl)-8-hydroxyquinoline-5-carboxamide], the “KDM3B degradation (western blot)” value (KDM3B) was “little effect in degrading KDM3A and KDM3B” and the “KDM3A degradation (western blot)” value (KDM3A) was “little effect in degrading KDM3A and KDM3B”.

In the case of O=C1CCC(N2C(=O)c3cccc(NCCOCCOCCOCCOCCOCCOCCNC(=O)c4ccc(O)c5ncccc45)c3C2=O)C(=O)N1 (stereo not drawn) [Compound 6, N-(20-((2-(2,6-Dioxopiperidin-3-yl)-1,3-dioxoisoindolin-4-yl)amino)-3,6,9,12,15,18-hexaoxaicosyl)-8-hydroxyquinoline-5-carboxamide], the “KDM3B degradation (western blot)” value (KDM3B) was “limited ability to degrade KDM3A and KDM3B”, the “ED50 HCP-1 (tumor sphere formation)” value (ALDH^high-HCP-1 CSCs) was 0.51 µM and the colony formation (HCP-1 cells) was “potently inhibited the colony formation”. For the same compound, the “suppression of Wnt target gene expression (AXIN2, DKK1, CCND1)” value ([1]; HCP-1, 50 μM, 16-hour treatment, in most cases) was no less than 50%, the “expression of colorectal CSC signature genes (ASCL2, RNF43, ZNRF3, LGR5)” value ([1]; HCP-1, 16 hours) was “strongly inhibited” and the “cell growth of CRL-1790” value (CRL-1790 cells; 60 μM, two-day treatment) was “not dramatically affected”. For the same compound, the “TD50 CRL-1790” value (CRL-1790 cells; CCK8 assay, 48 h post drug treatment) was 400.3 µM, the colony formation (SW480 cells) was “potently inhibited the colony formation” and the “KDM3A degradation (western blot)” value (KDM3A) was “limited ability to degrade KDM3A and KDM3B”. For the same compound, the “suppression of Wnt target gene expression (AXIN2, DKK1, CCND1)” value ([2]; SW480, 50 μM, 16-hour treatment, in most cases) was no less than 50%, the “expression of colorectal CSC signature genes (ASCL2, RNF43, ZNRF3, LGR5)” value ([2]; SW480, 16 hours) was “strongly inhibited” and the “effect on KDM4 family proteins” value [3] was “not dramatically affected”.

With O=C(O)Cc1ccccc1Nc1c(Cl)cccc1Cl [Diclofenac, reference compound] the “CLint Rat (liver, S9)” value [4] was 6.8 µL/min/mg and the “CLint Human (liver, S9)” value [5] was 37.5 µL/min/mg.

In the case of O=C(O)c1ccc(O)c2ncccc12 [IOX1, 8-Hydroxyquinoline-5-carboxylic acid, reference compound], the “KDM3B degradation (western blot)” value (KDM3B) is listed as “did not induce KDM3A and KDM3B degradation”, the “ED50 HCP-1 (tumor sphere formation)” value (ALDH^high-HCP-1 CSCs) is listed as 10.1 µM and the “effective concentrations for suppressing CSC growth” value (CSC growth) is listed as 20 to 50 µM. The “KDM3A degradation (western blot)” value (KDM3A) was “did not induce KDM3A and KDM3B degradation” and the pIC50 [6] was 4.31.

CC(C)NCC(O)COc1cccc2ccccc12 (stereo not drawn) [Propranolol, reference compound] gave a half-life at 0.1 μM ([5]; human, s9, t 1/2 Human (liver, S9)) greater than 2 h.
